Fh CTSL1 inh = cathepsin L1 inhibition, PFM18AAP counter-screen; recombinant F. hepatica cathepsin L1, Z-Leu-Arg-MCA fluorescence; inhibition, % at 5.96 µM; actives 0.49% (n = 300,000); AID 1906;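 active means inhibition above the mean of all tested compounds plus 3 SD, set per screening campaign, cut at about 17% in these data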
NRP1-CendR mod = modulators of CendR peptide binding to human neuropilin-1; inhibition, % at 25 µM; FAM-RPARPAR peptide binding to NRP-1, fluorescence polarization; O14786; actives 0.85% (n = 360,000);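 active means inhibition or corrected inhibition above about 18%, plus a signal ratio from 0.5 to 1.5, limit read from the data, passing the limit was not always enough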
MT1-MMP act inh = inhibitors of human MT1-MMP activation | P50281 | HT1080 RFP-PRO-GFP cells, GFP/RFP ratio fluorescence, overnight; percent of plate control window, DMSO zero | GFP/RFP ratio change, % at 20 µM | actives 0.061% (n = 360,000) | AID 651647;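 active means GFP/RFP ratio change of at least 30% with cell ATP level not reduced by more than half and red fluorescence within 50% of control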
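system = RFP-PRO-GFP reporter HT1080 cells | dosing = 20 µM single dose, 1% DMSO | timing = overnight cell settling, then overnight compound exposure, 37 °C, 5% CO2 | read-out basis = GFP/RFP fluorescence ratio | controls = DMSO and RFP-L50D-GFP cell wells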
UCH37 DUB inh = inhibitors of human deubiquitinating enzyme UCH37; AID 588478; Q9Y5K5; actives 0.33% (n = 330,000); inhibition, % (concentration not given with the values); purified proteasome/UCH37, Ub-AMC cleavage fluorescence;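 active means mean inhibition over replicate wells above about 20%, limit read from the data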
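Material: human UCH37 enzyme supplied as purified proteasome complex. Measure: % inhibition of Ub-AMC cleavage fluorescence. Medium: pH 7.4 Tris-HCl (50 mM) with ovalbumin, ATP-MgCl2, DTT. Times: 30 min preincubation with enzyme, 25 min cleavage at room temperature. Detection: AMC fluorescence intensity at 355/460 nm.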
DAGLB inh = diacylglycerol lipase beta (human) inhibition | Q8NCG7 | HEK293T DAGLB membrane lysate, EnzChek fluorogenic substrate | inhibition, % at 5.17 µM | actives 0.059% (n = 340,000); in the data active means inhibition above about 34%
Target sequence (Q8NCG7 whole entry, looked up): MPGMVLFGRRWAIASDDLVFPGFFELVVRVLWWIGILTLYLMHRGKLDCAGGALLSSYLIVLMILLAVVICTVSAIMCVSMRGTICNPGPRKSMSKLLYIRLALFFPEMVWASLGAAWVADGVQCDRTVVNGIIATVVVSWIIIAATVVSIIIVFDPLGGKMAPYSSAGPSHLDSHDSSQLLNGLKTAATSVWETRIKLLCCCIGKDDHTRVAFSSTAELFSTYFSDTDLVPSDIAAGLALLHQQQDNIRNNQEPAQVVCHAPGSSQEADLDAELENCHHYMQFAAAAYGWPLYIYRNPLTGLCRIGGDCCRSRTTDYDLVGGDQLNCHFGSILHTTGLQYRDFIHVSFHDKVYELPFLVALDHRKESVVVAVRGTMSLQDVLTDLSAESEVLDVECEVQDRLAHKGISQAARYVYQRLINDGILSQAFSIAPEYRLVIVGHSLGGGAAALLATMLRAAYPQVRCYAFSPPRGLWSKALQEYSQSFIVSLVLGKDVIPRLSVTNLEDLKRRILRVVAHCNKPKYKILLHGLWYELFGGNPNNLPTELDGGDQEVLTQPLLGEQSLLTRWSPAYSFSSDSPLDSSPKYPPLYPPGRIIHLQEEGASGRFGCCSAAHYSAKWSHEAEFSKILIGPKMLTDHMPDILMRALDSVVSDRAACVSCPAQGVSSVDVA
Hits are given with their value; n = inactive; x = no result given. This is a sample that favours compounds with a hit; in the whole collection about 1.5% have one here.

SMILES	Fh CTSL1 inh	NRP1-CendR mod	MT1-MMP act inh	UCH37 DUB inh	DAGLB inh
Cc1cc(C)c2c(c1)C(=NNC(=S)Nc1ccc(F)cc1)CCC2	x	x	x	n	x
O=C(Cn1c(=S)[nH]c2ccccc21)c1ccccc1	n	33	n	n	n
CCCOc1ccc(-c2c(C(=O)NN=Cc3ccc(C)o3)nnn2-c2nonc2N)cc1	x	x	x	n	x
O=C(NNS(=O)(=O)c1ccccc1[N+](=O)[O-])c1cc2ccccc2cc1O	n	23	n	n	n
O=C(NN=Cc1ccccc1Br)C1CC1	x	x	x	n	x
COC(=O)c1ccc(CNC(=O)CCc2c[nH]c3ccccc23)cc1	n	n	n	n	n
CC(=NNC(=O)c1ccc(Br)s1)c1ccncc1	x	x	x	n	x
CCN(CC)c1nc(C#N)cc(-c2ccc(OC)cc2)n1	n	24.1	n	n	n
NC1=NC[C@H](Cc2ccc(O)cc2)N1CC1CCCCC1	n	n	n	n	n
C#CCOCCOCCOCCNc1nc(N2CCN(C(=O)CCCCCCCCCCNC(=O)[C@H]([C@@H](C)CC)n3cc(CCCCN=C(N)N)nn3)CC2)nc(N2CCN(C(=O)CCCCCCCCCCNC(=O)[C@H](CO)n3cc(CCCCCN)nn3)CC2)n1	n	28	n	n	n
NC(=NS(=O)(=O)c1ccccc1)c1ccc([N+](=O)[O-])cc1	x	x	x	n	x
Cc1ccccc1NN=C1CCCNC1=O	x	x	x	n	x
CCOC(=O)C1=C(C)N=c2sc(=Cc3cc(OC)c(OC)c(OC)c3)c(=O)n2C1/C=C/c1ccccc1 (stereo not drawn)	x	x	x	n	x
COc1ccc(NC(=O)CCl)cn1	17	x	x	x	x
CC(C)C[C@H]1CN=C(Nc2ccccc2)N1CC1CCCCCC1	20	n	n	n	n
O=C(O)C(Cc1ccccc1)N1C(=O)c2ccccc2C1=O (stereo not drawn)	n	n	n	n	n
Cc1ccc(S(=O)(=O)NN=Cc2cn(CC(N)=O)c3ccccc23)cc1C	x	x	x	n	x
CCOc1cc(/C=C2\SC(=O)N(CC(=O)Nc3ccccc3F)C2=O)cc([N+](=O)[O-])c1O	n	n	n	23	n
FC(F)(F)c1cc(C(F)(F)F)c2ccc(Oc3ccccc3)nc2n1	n	33	n	n	n
O=c1[nH]c(/C=C\c2cccs2)nc(O)c1[N+](=O)[O-]	n	n	n	20.7	n
O=c1[nH]c(Nc2ccccn2)cc2ccccc12	n	45	n	x	n
Cc1cc(C)n2c(Nc3ccc4c(c3)OCCO4)c(-c3cc4ccccc4o3)nc2n1	x	n	n	x	x
CCC(C(=O)NC1CC(C)(C)NC(C)(C)C1)c1ccccc1 (stereo not drawn)	n	n	n	n	n
COc1ccc(C(C)=O)cc1COC(=O)CCNS(=O)(=O)c1ccc(C)cc1	n	n	n	n	n
C#CCOCCOCCOCCNc1nc(N2CCN(C(=O)[C@H](CCCCN)n3cc([C@@H](N)C(C)CC)nn3)CC2)nc(N2CCN(C(=O)[C@H](CCCCN)n3cc([C@@H](N)CO)nn3)CC2)n1 (stereo partly drawn)	n	x	x	x	x
SMILES	Fh CTSL1 inh	NRP1-CendR mod	MT1-MMP act inh	UCH37 DUB inh	DAGLB inh
CCCCNC(=S)N(CCN(CC)CC)Cc1cc2cc3c(cc2[nH]c1=O)OCCO3	18	n	n	n	n
COCCNc1nc(C)cc(-c2cc(-c3ccc(Cl)cc3)on2)n1	n	n	n	n	n
N/C(=N/OC(=O)c1cccc([N+](=O)[O-])c1)c1cccc([N+](=O)[O-])c1	n	n	x	x	n
Cn1c(=O)c2ccccc2n2c(=S)[nH]nc12	n	n	n	n	n
CC(C)CC(C(=O)OCC(=O)Nc1cccc(Cl)c1)N1C(=O)C2CC=CCC2C1=O (stereo not drawn)	21.7	n	n	n	n
O=C(N/N=C1\C/C(=N\NC(=O)c2ccncc2)c2ccccc21)c1ccncc1	42.5	n	n	x	n
CCOC(=O)c1cc(CC)sc1NC(=O)Cc1ccsc1	n	22	n	n	n
Cc1cc(/C=N/NC(N)=S)c(C)n1-c1ccc(Cl)cc1	17	n	n	x	n
Cc1ccc(S(=O)(=O)Nc2ccc(N=Nc3ccc(O)cc3)cc2)cc1	n	n	n	n	n
Cc1nc(SCC(=O)NCC2CCCO2)c2c3c(sc2n1)CCCC3 (stereo not drawn)	n	30	n	n	n
CC(C)c1ccc(S(=O)(=O)N2CCN(C(=O)CN3C(=O)c4ccccc4C3=O)CC2)cc1	x	30	n	n	n
CC(C)(C)OC(=O)N1CCC(NC(=O)c2nc[nH]c2C(=O)N2CCc3ccccc3C2)CC1	x	30	n	29	n
COc1cc(C=NNC(=O)c2ccccc2F)ccc1Oc1ccc([N+](=O)[O-])cn1	x	x	x	n	x
CCOc1ccccc1NC(=O)c1oc2ccccc2c1NC(=O)C1CC1	n	n	n	n	n
NC(=O)C(Cc1ccccc1)N1C(=O)c2ccccc2C1=O (stereo not drawn)	19	n	n	n	n
CCC(=NNC(=S)NC(C)C)c1ccc(OC(F)F)cc1	x	x	x	n	x
CCN(CC)c1ccc2cc(C#N)c(=O)oc2c1	n	25	n	n	x
O=C(NN=Cc1cccnc1)NC12CC3CC(CC(C3)C1)C2	x	x	x	n	x
C=CCn1c(NC(=O)c2ccccc2)nc2ccccc21	n	26	n	n	n
O=C(NC(Cc1c[nH]c2ccccc12)c1nnc2n1CCCCC2)c1ccccc1 (stereo not drawn)	n	n	n	n	n
CCCCN(C)S(=O)(=O)c1ccc(C(=O)Nc2nnc(C3=COCCO3)o2)cc1	n	30	n	n	n
O=C1C(c2c(O)[nH]c3ccccc23)=Nc2ccccc21	n	n	n	n	n
[N-]=[N+]=CC(=O)C(Cc1ccccc1)N1C(=O)c2ccccc2C1=O (stereo not drawn)	26	n	n	n	n
c1ccc(CNc2nc(NCc3ccccc3)c3sccc3n2)cc1	x	n	n	x	x
CCCCC#Cc1cncc(C(=O)NN=Cc2ccccc2)c1	x	x	x	n	x
SMILES	Fh CTSL1 inh	NRP1-CendR mod	MT1-MMP act inh	UCH37 DUB inh	DAGLB inh
Cc1cccc(C)c1NC(=O)CN(C)CC(=O)Nc1ccccc1Oc1ccccc1	n	n	n	28	n
COc1ccc(-c2[nH]ncc2-c2ccc(Cl)cc2)c(O)c1	17	n	n	n	n
CCN1CCN(CCCNC(=O)C2CCCN(c3nnc(-n4cccc4)s3)C2)CC1 (stereo not drawn)	n	n	n	23	n
CC1=NNC(=O)C1CCC(=O)NN=Cc1ccc(Cl)cc1 (stereo not drawn)	x	x	x	n	x
CCCN(CCC)S(=O)(=O)c1ccc(C(=O)Nc2nnc(-c3cccc(OC)c3)o2)cc1	n	n	n	n	n
CCOC(=O)C1(Cc2ccccc2)CCN(Cc2cccc(OC)c2O)CC1	18	n	n	n	n
CCc1ccc(N=CC2=C(O)CC(c3ccco3)CC2=O)cc1 (stereo not drawn)	17	n	n	n	n
COc1ccc(Cl)cc1S(=O)(=O)N1CCC(C(=O)NCCC2=CCCCC2)CC1	n	n	n	n	n
O=S(=O)(N=C(c1ccccc1F)N1CCCCC1)c1ccccc1	x	x	x	n	x
CC(C)(C)OC(=O)C[C@@H]1C/C=C\C[C@@H](CC(=O)NCCO)C(=O)NC[C@@H](c2ccccc2)OC1=O	x	18	n	n	n
CCc1c(C)nc2ncnn2c1N1CCCC(C(=O)Nc2ccc(NC(C)=O)cc2)C1 (stereo not drawn)	n	29	n	n	n
C=CCN1C(=O)/C(=C/c2ccc(O)c(OC)c2)SC1=Nc1nccs1	x	x	x	n	x
O=S1(=O)N=C(N(CCO)N=Cc2ccc(Cl)cc2)c2ccccc21	x	x	x	n	x
